# Columns and labels:
# [1] = tested on: Liver; assay: Biodistribution in NMRI mouse liver assessed per gram of tissue at 3.7 MBq/mL after 2 mins by gamma counter; format: ADME, organism-based; conditions: in vivo
# Procedure, shortened: (§1)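 Male NMRI mice (30–40 g), anaesthetised by ip Hypnorm (0.1 ml), given 0.1 ml diluted tracer via tail vein (ethanol ≤10%, THF ≤0.02%). Killed by decapitation at 2 or 60 min pi, n = 4 per time point. Blood and organs dissected and weighed, radioactivity gamma-counted with background correction. Reported as % ID or % ID/g; total blood activity assumes blood mass 7% of body mass.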
# [2] = Biodistribution in NMRI mouse cerebrum assessed per gram of tissue at 3.7 MBq/mL after 60 mins by gamma counter; format: ADME, organism-based; conditions: in vivo, 1 h; procedure, shortened: as §1
# [3] = tested on: Cerebellum; assay: Biodistribution in NMRI mouse cerebellum assessed per gram of tissue at 3.7 MBq/mL after 2 mins by gamma counter; format: ADME, organism-based; conditions: in vivo; procedure, shortened: as §1
# [4] = tested on: Lung; assay: Biodistribution in NMRI mouse lungs at 3.7 MBq/mL after 60 mins by gamma counter; format: ADME, organism-based; conditions: in vivo, 1 h; procedure, shortened: as §1
# [5] = tested on: Blood; assay: Biodistribution in NMRI mouse blood at 3.7 MBq/mL after 60 mins by gamma counter; format: ADME, organism-based; conditions: in vivo, 1 h; procedure, shortened: as §1
# [6] = tested on: Kidney; assay: Biodistribution in NMRI mouse kidneys assessed per gram of tissue at 3.7 MBq/mL after 60 mins by gamma counter; format: ADME, organism-based; conditions: in vivo, 1 h; procedure, shortened: as §1
# [7] = tested on: Lung; assay: Biodistribution in NMRI mouse lungs assessed per gram of tissue at 3.7 MBq/mL after 60 mins by gamma counter; format: ADME, organism-based; conditions: in vivo, 1 h; procedure, shortened: as §1
# [8] = Biodistribution in NMRI mouse cerebrum at 3.7 MBq/mL after 2 mins by gamma counter; format: ADME, organism-based; conditions: in vivo; procedure, shortened: as §1
# [9] = tested on: Lung; assay: Biodistribution in NMRI mouse lungs assessed per gram of tissue at 3.7 MBq/mL after 2 mins by gamma counter; format: ADME, organism-based; conditions: in vivo; procedure, shortened: as §1
# [10] = tested on: Cerebellum; assay: Biodistribution in NMRI mouse cerebellum at 3.7 MBq/mL after 60 mins by gamma counter; format: ADME, organism-based; conditions: in vivo, 1 h; procedure, shortened: as §1
# [11] = Biodistribution in NMRI mouse liver/gallbladder at 3.7 MBq/mL after 2 mins by gamma counter; format: ADME, organism-based; conditions: in vivo; procedure, shortened: as §1
# [12] = tested on: Cerebellum; assay: Biodistribution in NMRI mouse cerebellum assessed per gram of tissue at 3.7 MBq/mL after 60 mins by gamma counter; format: ADME, organism-based; conditions: in vivo, 1 h; procedure, shortened: as §1
# [13] = tested on: Kidney; assay: Biodistribution in NMRI mouse kidneys at 3.7 MBq/mL after 60 mins by gamma counter; format: ADME, organism-based; conditions: in vivo, 1 h; procedure, shortened: as §1
# [14] = tested on: Blood; assay: Biodistribution in NMRI mouse blood assessed per gram of tissue at 3.7 MBq/mL after 60 mins by gamma counter; format: ADME, organism-based; conditions: in vivo, 1 h; procedure, shortened: as §1
# [15] = tested on: Kidney; assay: Biodistribution in NMRI mouse kidneys at 3.7 MBq/mL after 2 mins by gamma counter; format: ADME, organism-based; conditions: in vivo; procedure, shortened: as §1
# [16] = tested on: Intestine; assay: Biodistribution in NMRI mouse intestine at 3.7 MBq/mL after 2 mins by gamma counter; format: ADME, organism-based; conditions: in vivo; procedure, shortened: as §1
# [17] = tested on: Blood; assay: Biodistribution in NMRI mouse blood at 3.7 MBq/mL after 2 mins by gamma counter; format: ADME, organism-based; conditions: in vivo; procedure, shortened: as §1
# [18] = Biodistribution in NMRI mouse cerebrum at 3.7 MBq/mL after 60 mins by gamma counter; format: ADME, organism-based; conditions: in vivo, 1 h; procedure, shortened: as §1
# [19] = tested on: Liver; assay: Biodistribution in NMRI mouse liver at 3.7 MBq/mL after 2 mins by gamma counter; format: ADME, organism-based; conditions: in vivo; procedure, shortened: as §1
# [20] = Biodistribution in NMRI mouse cerebrum assessed per gram of tissue at 3.7 MBq/mL after 2 mins by gamma counter; format: ADME, organism-based; conditions: in vivo; procedure, shortened: as §1
# [21] = Biodistribution in NMRI mouse urine at 3.7 MBq/mL after 2 mins by gamma counter; format: ADME, organism-based; conditions: in vivo; procedure, shortened: as §1
# [22] = tested on: Cerebellum; assay: Biodistribution in NMRI mouse cerebellum at 3.7 MBq/mL after 2 mins by gamma counter; format: ADME, organism-based; conditions: in vivo; procedure, shortened: as §1
# [23] = tested on: Blood; assay: Biodistribution in NMRI mouse blood assessed per gram of tissue at 3.7 MBq/mL after 2 mins by gamma counter; format: ADME, organism-based; conditions: in vivo; procedure, shortened: as §1
# [24] = tested on: Kidney; assay: Biodistribution in NMRI mouse kidneys assessed per gram of tissue at 3.7 MBq/mL after 2 mins by gamma counter; format: ADME, organism-based; conditions: in vivo; procedure, shortened: as §1
# [25] = tested on: Liver; assay: Biodistribution in NMRI mouse liver assessed per gram of tissue at 3.7 MBq/mL after 60 mins by gamma counter; format: ADME, organism-based; conditions: in vivo, 1 h; procedure, shortened: as §1
# [26] = Biodistribution in NMRI mouse liver/gallbladder at 3.7 MBq/mL after 60 mins by gamma counter; format: ADME, organism-based; conditions: in vivo, 1 h; procedure, shortened: as §1
# [27] = Biodistribution in NMRI mouse urine at 3.7 MBq/mL after 60 mins by gamma counter; format: ADME, organism-based; conditions: in vivo, 1 h; procedure, shortened: as §1
# [28] = tested on: Liver; assay: Biodistribution in NMRI mouse liver at 3.7 MBq/mL after 60 mins by gamma counter; format: ADME, organism-based; conditions: in vivo, 1 h; procedure, shortened: as §1
# [29] = Partition coefficient, log P at pH 7.4; format: physicochemical; conditions: octanol/water
# [30] = tested on: Lung; assay: Biodistribution in NMRI mouse lungs at 3.7 MBq/mL after 2 mins by gamma counter; format: ADME, organism-based; conditions: in vivo; procedure, shortened: as §1
smiles,measurement,setting,value
[18F]c1ccc(-c2nc3ccccc3s2)cc1,Activity,[1],10.2 % ID/g
same,Activity,[2],0.21 % ID/g
same,Activity,[3],3.35 % ID/g
same,Activity,[4],0.4 %ID
same,Activity,[5],1.8 %ID
same,Activity,[6],8.2 % ID/g
same,Activity,[7],1.5 % ID/g
same,Activity,[8],1.03 %ID
same,Activity,[9],13.8 % ID/g
same,Activity,[10],0.02 %ID
same,Activity,[11],30.3 %ID
same,Activity,[12],0.21 % ID/g
same,Activity,[13],5.9 %ID
same,Activity,[14],0.6 % ID/g
same,Activity,[15],11.4 %ID
same,Activity,[16],8.5 %ID
same,Activity,[17],7.8 %ID
same,Activity,[18],0.07 %ID
same,Activity,[19],21.8 %ID
same,Activity,[20],3.2 % ID/g
same,Activity,[21],0.6 %ID
same,Activity,[22],0.33 %ID
same,Activity,[23],2.9 % ID/g
same,Activity,[24],17.9 % ID/g
same,Activity,[25],5.3 % ID/g
same,Activity,[26],49.4 %ID
same,Activity,[27],15.5 %ID
same,Activity,[28],11.7 %ID
same,logD,[29],2.86
same,Activity,[30],3.9 %ID

# From ChEMBL document CHEMBL1143387, “Synthesis of 18F-labelled 2-(4'-fluorophenyl)-1,3-benzothiazole and evaluation as amyloid imaging agent in comparison with [11C]PIB” (Bioorg Med Chem Lett, 2009)
